From PubChem BioAssay
NPY Y2 blocker = NPY-Y2 (human) receptor antagonism; P49146; NPY-Y2 expressing cells, antagonist mode; inhibition, % at 2.7 µM; actives 0.99% (n = 140,000); in the data active = inhibition above about 17%;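 also: 0% = vehicle with agonist challenge and 100% = reference antagonist with challenge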
NPY-Y1 PAM-ag = potentiates or activates human NPY-Y1 receptor | NPY-Y1 expressing cells, potentiator/agonist activation | activation, % at 3.6 µM | actives 0.37% (n = 220,000); in the data active = activation above about 33%, passing the limit was not always enough;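 also: cells stimulated with NPY at EC10 then isoproterenol at EC100; 0% = low agonist plus stimulus and 100% = saturating agonist plus stimulus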
S1P4 agonist = activates the human S1P4 receptor | AID 1509 | actives 0.35% (n = 220,000) | S1P4-expressing cell line, agonist reporter assay | activation, % at 4.98 µM; in the data active = activation above about 11%;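 also: 0% = DMSO vehicle and 100% = reference agonist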
Target sequence (O95977 whole entry, looked up): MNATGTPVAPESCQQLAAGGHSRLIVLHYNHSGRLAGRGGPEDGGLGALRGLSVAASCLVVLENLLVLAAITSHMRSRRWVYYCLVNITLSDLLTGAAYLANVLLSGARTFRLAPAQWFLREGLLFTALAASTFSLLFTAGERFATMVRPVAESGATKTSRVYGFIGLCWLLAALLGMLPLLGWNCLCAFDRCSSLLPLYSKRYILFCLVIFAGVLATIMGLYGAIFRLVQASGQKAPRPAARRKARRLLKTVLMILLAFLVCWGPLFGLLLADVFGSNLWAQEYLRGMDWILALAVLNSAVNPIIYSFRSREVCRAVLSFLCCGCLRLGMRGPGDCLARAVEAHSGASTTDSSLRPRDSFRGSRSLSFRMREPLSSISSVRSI
NPY Y1 blocker = antagonists of human neuropeptide Y receptor Y1; P25929; HEK293-CNG Y1 cells, membrane potential fluorescence; NPY at EC95, then isoproterenol; inhibition, % at 3.6 µM; actives 1% (n = 200,000);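 active = inhibition above the campaign mean inhibition of all tested compounds plus 3 SD, cut at about 20% in these data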;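 also: 0% = DMSO wells given NPY plus isoproterenol and 100% = isoproterenol alone without NPY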
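Assay system: HEK293 cells with Y1 receptor plus CNG channel | Probe or stimulus: NPY (25 nM), isoproterenol (1 µM), Ro 20-1724 (25 µM) | Timing: Compound incubation 1 h at room temperature, readout 45 min post-stimulation | Measured by: Membrane-potential fluorescent dye readout | Benchmarks: High control isoproterenol alone, low control NPY with isoproterenol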
S1P4 antagonist = human S1P4 receptor antagonism. O95977. S1P4-expressing cells, antagonist mode, reporter read-out. inhibition, % at 4.98 µM. actives 0.26% (n = 220,000); in the data active = inhibition above about 29%;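 also: 0% = wells stimulated with agonist and 100% = vehicle wells without agonist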
NPY-Y2 PAM-ag = human NPY-Y2 potentiation or agonism, primary screen. P49146. cells expressing NPY-Y2, potentiator/agonist read-out. activation, % at 3.6 µM. actives 0.45% (n = 220,000). AID 1359; in the data active = activation above about 27%;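 also: cells stimulated with NPY near EC25 plus isoproterenol at EC100; 0% = vehicle plus submaximal agonist and 100% = vehicle plus saturating agonist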
S1P4 antag conf = confirmation of human S1P4 receptor antagonists; AID 1524; S1P4-expressing cell line, antagonist mode, reporter read-out; inhibition, % at 4.98 µM; actives 71% (n = 520); shares compounds with S1P4 antagonist; in the data active = inhibition above about 30%
S1P1 antag = blocks human S1P1, counter-screen for S1P4 antagonists; shares compounds with S1P4 antagonist; cell-based S1P1 antagonist counterscreen, inhibition; inhibition, % at 4.98 µM; actives 37% (n = 520); in the data active = inhibition above about 40%;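 also: receptor stimulated with S1P near its EC80; 0% = agonist stimulated wells and 100% = vehicle only wells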
An asterisk follows results filed as active; . = no result shown. Compounds with a hit are over-represented: about 2.4% of the library has one in this group of screens.

SMILES | NPY Y2 blocker | NPY-Y1 PAM-ag | S1P4 agonist | NPY Y1 blocker | S1P4 antagonist | NPY-Y2 PAM-ag | S1P4 antag conf | S1P1 antag
COC(=O)C[C@]1(C(=O)OC)CN(C#N)N(c2ccc(Cl)cc2)C12c1ccccc1-c1ccccc12 | 2 | 7 | -1 | 8 | 55* | -5 | 120* | 88*
CN[C@H]1C[C@H]2O[C@@](C)([C@H]1OC)n1c3ccccc3c3c4c(c5c6ccccc6n2c5c31)C(=O)NC4 | 30* | -57 | -5 | 54* | 105* | 16 | 117* | .
O=c1[nH]sc2cc(F)ccc12 | . | 14 | -1 | -4 | 31* | -7 | 91* | 46*
CC[N+](CC)(CC#CCO)CC#Cc1ccccc1 | . | -2 | -1 | -2 | -9 | 0 | . | .
COC(=O)[C@@H]1[C@@H](C(=O)OC)C2(c3ccccc3-c3ccccc32)N(c2ccc(Cl)cc2)N1C#N | 8 | -2 | -2 | 3 | 24 | 2 | . | .
CC/C(=N\Nc1cccc2ccccc12)c1c(O)[nH]c(=O)[nH]c1=O | 2 | -18 | 3 | 1 | -9 | -1 | . | .
